Results taken from ChEMBL document CHEMBL4052629, “Scutellarin derivatives as apoptosis inducers: Design, synthesis and biological evaluation” (Eur J Med Chem, 2017).
Active and inactive are the calls of the source. No cut-off for these calls is given here.

Tests used:
HepG2 [1] = test: Induction of apoptosis in human HepG2 cells assessed as reduction in Hsp27 expression levels at 2 uM after 24 hrs by membrane-based sandwich immunoassay; type: functional, cell-based
Method in brief: (§1)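 HepG2 cells treated at 2 μM for 24 h; protein extracts prepared per the kit protocol. Relative levels of 35 apoptosis-related proteins measured with a human apoptosis antibody array.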

HepG2 [2] = test: Induction of apoptosis in human HepG2 cells assessed as late apoptotic cells at 0.3 uM after 72 hrs by Annexin V-APC/7-AAD or propidium iodide staining-based flow cytometric analysis (reference value: 4.14%); type: functional
HepG2 [3] = test: Induction of apoptosis in human HepG2 cells assessed as reduction in Hsp60 expression levels at 2 uM after 24 hrs by membrane-based sandwich immunoassay; type: functional, cell-based; method in brief: as §1
HepG2 [4] = test: Induction of apoptosis in human HepG2 cells assessed as reduction in HO-2 expression levels at 2 uM after 24 hrs by membrane-based sandwich immunoassay; type: functional, cell-based; method in brief: as §1
HepG2 [5] = test: Induction of apoptosis in human HepG2 cells assessed as reduction in mitochondrial membrane potential at 0.6 uM after 48 hrs by JC-1 staining-based flow cytometric analysis (reference value: 1.6%); type: functional; design: scale not given: the % may be the effect or the level left
Method in brief: (§2)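 HepG2 cells cultured overnight, then incubated in triplicate with 0, 0.3, 0.6 or 1.2 μM, or vehicle, for 48 h. Stained with the cationic dye JC-1. Flow cytometry gave the percentage of cells with healthy versus collapsed mitochondrial membrane potential.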

HepG2 [6] = test: Induction of apoptosis in human HepG2 cells assessed as necrotic cells at 1.2 uM after 72 hrs by Annexin V-APC/7-AAD or propidium iodide staining-based flow cytometric analysis (reference value: 1.87%); type: functional
HepG2 [7] = test: Cell cycle arrest in human HepG2 cells assessed as accumulation at G2/M phase at 0.3 uM after 72 hrs by propidium iodide staining-based flow cytometric analysis (reference value: 21.4%); type: functional
Method in brief: (§3)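 Concentrations used were 0, 0.3, 0.6 and 1.2 μM in HepG2 and 0, 0.16, 0.31 and 1.25 μM in PC-3, with untreated cells as control, for 72 h. Cells were trypsinized, washed in PBS, fixed in cold ethanol at 4 °C overnight, then incubated 30 min in PBS containing RNase A and propidium iodide. DNA content was read by flow cytometry to give phase distribution.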

HepG2 [8] = test: Induction of apoptosis in human HepG2 cells assessed as reduction in mitochondrial membrane potential after 48 hrs by JC-1 staining-based flow cytometric analysis; type: functional, cell-based; method in brief: as §2
HepG2 [9] = test: Induction of apoptosis in human HepG2 cells assessed as rupture of cell membrane at 1.2 uM after 48 hrs by Hoechst 33258 staining-based fluorescent microscopic analysis; type: functional
Method in brief: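 HepG2 cells on sterile cover slips in 6-well plates exposed to 0, 0.3, 0.6 or 1.2 μM, or vehicle, for 48 h. Fixed in 4% paraformaldehyde for 10 min, PBS-washed, stained with Hoechst 33258 for 5 min. Nuclear morphology and adherent cell number viewed at 350 nm excitation / 460 nm emission. Non-treated cells served as control.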

HepG2 [10] = test: Induction of apoptosis in human HepG2 cells assessed as reduction in Hsp70 expression levels at 2 uM after 24 hrs by membrane-based sandwich immunoassay; type: functional, cell-based; method in brief: as §1
HepG2 [11] = test: Induction of apoptosis in human HepG2 cells assessed as nuclear fragmentation at 1.2 uM after 48 hrs by Hoechst 33258 staining-based fluorescent microscopic analysis; type: functional, cell-based
Method in brief: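 HepG2 cells grown on coverslips were treated for 48 h at 0.3, 0.6 or 1.2 μM, then fixed in 4% paraformaldehyde for 10 min. After PBS washes, cells were stained with Hoechst 33258 for 5 min and washed again. Nuclear morphology was examined by fluorescence imaging at 350 nm excitation and 460 nm emission.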

HepG2 [12] = test: Cell cycle arrest in human HepG2 cells assessed as accumulation at G2/M phase at 0.6 uM after 72 hrs by propidium iodide staining-based flow cytometric analysis (reference value: 21.4%); type: functional; method in brief: as §3
HepG2 [13] = test: Cell cycle arrest in human HepG2 cells assessed as accumulation at G2/M phase at 1.2 uM after 72 hrs by propidium iodide staining-based flow cytometric analysis (reference value: 21.4%); type: functional; method in brief: as §3
HepG2 [14] = test: Induction of apoptosis in human HepG2 cells assessed as late apoptotic cells at 1.2 uM after 72 hrs by Annexin V-APC/7-AAD or propidium iodide staining-based flow cytometric analysis (reference value: 4.14%); type: functional
HepG2 [15] = test: Induction of apoptosis in human HepG2 cells assessed as early apoptotic cells at 0.6 uM after 72 hrs by Annexin V-APC/7-AAD or propidium iodide staining-based flow cytometric analysis (reference value: 1.87%); type: functional
L02 = test: Induction of apoptosis in human LO2 cells assessed as early apoptotic cells at 1.25 uM after 72 hrs by Annexin V-FITC/7-AAD or propidium iodide staining-based flow cytometric analysis (reference value: 3.65%); type: cell-based; conditions: l02, 72 h
PC-3 [16] = test: Induction of apoptosis in human PC3 cells assessed as viable cells at 0.31 uM after 72 hrs by Annexin V-APC/7-AAD or propidium iodide staining-based flow cytometric analysis (reference value: 88.74%); type: functional; conditions: PC-3, 72 h, read-out: Activity
PC-3 [17] = test: Cell cycle arrest in human PC3 cells assessed as accumulation at G1 phase at 0.16 uM after 72 hrs by propidium iodide staining-based flow cytometric analysis (reference value: 53.36%); type: functional; method in brief: as §3
PC-3 [18] = test: Induction of apoptosis in human PC3 cells assessed as necrotic cells at 0.31 uM after 72 hrs by Annexin V-APC/7-AAD or propidium iodide staining-based flow cytometric analysis (reference value: 2.43%); type: functional
PC-3 [19] = test: Cell cycle arrest in human PC3 cells assessed as accumulation at G2/M phase at 1.25 uM after 72 hrs by propidium iodide staining-based flow cytometric analysis (reference value: 10.19%); type: functional; method in brief: as §3
[20] = Induction of apoptosis in human LO2 cells assessed as viable cells at 1.25 uM after 72 hrs by Annexin V-FITC/7-AAD or propidium iodide staining-based flow cytometric analysis (reference value: 94.26%); type: cell-based, L02; conditions: read-out: Activity
PC-3 [21] = test: Induction of apoptosis in human PC3 cells assessed as early apoptotic cells at 0.31 uM after 72 hrs by Annexin V-APC/7-AAD or propidium iodide staining-based flow cytometric analysis (reference value: 4.09%); type: functional
PC-3 [22] = test: Induction of apoptosis in human PC3 cells assessed as early apoptotic cells at 1.25 uM after 72 hrs by Annexin V-APC/7-AAD or propidium iodide staining-based flow cytometric analysis (reference value: 4.09%); type: functional
PC-3 [23] = test: Induction of apoptosis in human PC3 cells assessed as late apoptotic cells at 1.25 uM after 72 hrs by Annexin V-APC/7-AAD or propidium iodide staining-based flow cytometric analysis (reference value: 4.74%); type: functional
PC-3 [24] = test: Induction of apoptosis in human PC3 cells assessed as cell shrinkage at 0.16 to 1.25 uM after 48 hrs by Hoechst 33258 staining-based fluorescent microscopic analysis; type: functional
Method in brief: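 PC-3 cells grown on sterile cover slips were exposed to 0, 0.16, 0.31 or 1.25 μM, or vehicle, for 48 h. Then fixed with 4% paraformaldehyde for 10 min, washed twice in PBS, stained with Hoechst 33258 for 5 min and washed again. Nuclei imaged at 350 nm excitation and 460 nm emission.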

O=C(NCCCOc1no[n+]([O-])c1S(=O)(=O)c1ccccc1)[C@H]1O[C@@H](Oc2cc3oc(-c4ccc(OCc5ccccc5)cc4)cc(=O)c3c(O)c2OCc2ccccc2)[C@H](O)[C@@H](O)[C@@H]1O
Activity (HepG2 [1]): Active | Activity (HepG2 [2]): 13.5% | Activity (HepG2 [3]): Active | Activity (HepG2 [4]): Active | Activity (HepG2 [5]): 31.12% | Activity (HepG2 [6]): 5.62% | Activity (HepG2 [7]): 20.73% | Activity (HepG2 [8]): Dose-dependent effect | Activity (HepG2 [9]): Active | Activity (HepG2 [10]): Active | Activity (HepG2 [11]): Active | Activity (HepG2 [12]): 17.54% | Activity (HepG2 [13]): 3.24% | Activity (HepG2 [14]): 39.16% | Activity (HepG2 [15]): 13.13%

COc1ccc(-c2cc(=O)c3c(O)c(OC)c(O[C@@H]4O[C@H](C(=O)NCCOc5no[n+]([O-])c5S(=O)(=O)c5ccccc5)[C@@H](O)[C@H](O)[C@H]4O)cc3o2)cc1
Activity (L02): 17.35% | viability at 0.31 µM (PC-3 [16]): 61.6% | Activity (PC-3 [17]): 50.05% | Activity (PC-3 [18]): 2.76% | Activity (PC-3 [19]): 9.1% | viability at 72 h, 1.25 µM [20]: 78.4% | Activity (PC-3 [21]): 13.2% | Activity (PC-3 [22]): 14.91% | Activity (PC-3 [23]): 43.54% | Activity (PC-3 [24]): Active
